Results as given in PubChem BioAssay AID821 (SRMLSC, 2007).
Activity calls are given as the source filed them.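 How the source made its calls: active means compounds whose fitted half-maximal concentration for reducing fibroblast viability is 100 µM or lower; inactive means the rest.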

Tested on: LL 47 lung fibroblast viability, ATP luminescence
Test: LL 47 lung fibroblast growth inhibition, concentration-response, selectivity test for endothelial growth inhibitor program, cellular, luminescent ATP readout (AID 821)
How it was run: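 Assay system: LL 47 human lung fibroblast cells | Amount: 1,150 cells/well | Schedule: 72 h exposure, 37 °C | Measured by: CellTiter-Glo luminescence | Measure: Percent viability relative to untreated wells, EC50 via 4-parameter fit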

| Structure (SMILES) | EC50 |
| --- | --- |
| Cc1cc(C)n(S(=O)(=O)/C=C/c2ccccc2)n1 | 9.12 µM |
| Cc1nc(NC(=O)CSc2nc3cccnc3n2C2CCCCC2)sc1C | 8.49 µM |
| CC1CC(C)CN(S(=O)(=O)c2ccc(C(=O)Nc3nnc(-c4cccs4)o3)cc2)C1 (stereo not given) | 8.61 µM |
| CN1CCN(S(=O)(=O)c2ccc(NC(=O)Nc3cccc(Cl)c3)cc2)CC1 | 16.5 µM |
| CCOC(=O)CSc1cccc2cccnc12 | 12.6 µM |
| O=C1C=C(c2ccc(Cl)cc2)C(=O)N1Nc1ccccc1 | 14.9 µM |
| Cc1sc2ncnc(NCC(C)(C)N3CCOCC3)c2c1C | > 10 µM (inactive) |
| COC(=O)C(CC(=O)c1ccc(Br)cc1)n1ccnc1 (stereo not given) | 14.7 µM |
| Oc1ccccc1/C=N/Nc1nccnc1Cl | 2.08 µM |
| Cc1cc(C)c2oc(-c3ccc(Cl)c(NC(=O)c4ccc(C#N)cc4F)c3)nc2c1 | 6.89 µM |
| COc1cccc(C(=O)c2sc(NC(C)C)nc2N)c1 | 16.1 µM |
| Cc1ccc(/C=N/Nc2ncc(Cl)cc2Cl)s1 | 15.2 µM |
| COc1ccc(N2C(=O)CC(Sc3nnc(-c4ccccc4)o3)C2=O)cc1 (stereo not given) | 13.2 µM |
| CCOC(=O)C1=C(N)n2c(s/c(=C/c3ccco3)c2=O)=C(C(=O)OC)C1c1ccco1 (stereo not given) | 9.27 µM |
| CCCc1[nH]nc2c1C(c1ccc(Br)s1)C(C#N)=C(N)O2 (stereo not given) | 9.62 µM |
| O=C(Nc1cccnc1)c1ccc(Br)s1 | 13.1 µM |
| Cc1ccccc1NS(=O)(=O)c1ccc(N2CCCC2=O)cc1 | 16.3 µM |
| N#CC(c1ccccc1)c1ccc2c(C(F)(F)F)cc(C(F)(F)F)nc2n1 (stereo not given) | 18 µM |
| CC1(C)CC(=O)C2=C(C1)Oc1nc3ccccc3cc1C2C(C#N)C#N (stereo not given) | 14.5 µM |
| Cc1ccccc1-c1nc(CN2CCC(C(=O)NCCCN3CC(C)CC(C)C3)CC2)c(C)o1 (stereo not given) | 10.6 µM |

| Structure (SMILES) | EC50 |
| --- | --- |
| COC(=O)/C=C1\C(=O)N(c2nc3ccccc3s2)C(=S)N1c1ccc(F)cc1 | 17.8 µM |
| CCOc1cccc(-n2nnnc2-c2ccc(OC)cc2)c1 | 19.9 µM |
| CCOC(=O)C(C(C)=O)c1c(Br)c(O)c(O)c2c(C(=O)c3ccc(C)cc3)coc12 (stereo not given) | 8.67 µM |
| COc1ccc(OC)c(CCNC(=O)Cn2sc3nc(C)cc(C)c3c2=O)c1 | 11.7 µM |
| O=c1[nH]c2cc3c(cc2cc1C(c1nnnn1C1CCCCC1)N1CCSCC1)OCCO3 (stereo not given) | 19.7 µM |
| CC1(C)Cc2ccccc2C(NNC(=O)c2ccccn2)=N1 | 11.5 µM |
| CC(C)c1nnc(NC(=O)CCS(=O)(=O)c2nc(-c3cccs3)cc(C(F)(F)F)n2)s1 | 12.8 µM |
| COc1cc2nc(N3CCN(C(=O)c4ccco4)CC3)nc(N)c2cc1OC | 8.04 µM |
| O=c1[nH]c2cc3c(cc2cc1C(c1nnnn1Cc1ccccc1)N1CCCCCC1)OCCO3 (stereo not given) | 19.1 µM |
| COc1ccc(Nc2nc(N3CCCC3)nc3ccccc23)c(OC)c1 | 14.4 µM |
| CCC(=O)N1c2ccc(S(=O)(=O)CCC(=O)N3CCn4c3nc3ccccc34)cc2CC1C (stereo not given) | 9.63 µM |
| CCC(=O)OCCNc1cc(Sc2nc3ccccc3s2)c2nonc2c1[N+](=O)[O-] | 6.76 µM |
| CN1CCN(Cc2cc(COCc3ccccc3)c3cccnc3c2O)CC1 | 2.92 µM |
| CCN(CCNC(=O)C1CCN(Cc2nc(-c3ccc(Cl)cc3)oc2C)CC1)c1ccccc1 | 17.8 µM |
| COc1cc(N=c2ssnc2Cl)cc(OC)c1OC | 15.2 µM |
| O=C(Oc1c(CN2CCOCC2)cc(Cl)c2cccnc12)c1ccc(F)cc1 | 5.32 µM |
| COc1ccc(C2Oc3ccccc3C3=C2C(c2cccs2)n2ncnc2N3)cc1 (stereo not given) | 19.2 µM |
| CCCCS(=O)(=O)/C=C\C=C/S(=O)(=O)CCCC | 0.936 µM |
| Cc1ccc(-n2c(SCC(=O)Nc3ccc4c(c3)OCO4)nnc2-c2cccs2)cc1 | 17.5 µM |
| Cc1ccsc1/C=C/c1ccc2cccc(O)c2n1 | 10.9 µM |
